Results from ChEMBL document CHEMBL1154743, “A novel potent nicotinamide phosphoribosyltransferase inhibitor synthesized via click chemistry” (J Med Chem, 2010).
Activity calls are given as the source filed them. No cut-off for these calls is given here.

What was measured:
SH-SY5Y [1] = test: Cytotoxicity against human SH-SY5Y cells assessed as cell viability after 48 hrs by MTT assay; assay type: functional, cell-based
Method in brief: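 SH-SY5Y cells incubated with compound for 48 h and viability measured by MTT. Values are mean ± SEM of 8-12 determinations.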

SH-SY5Y [2] = test: Cytotoxicity against human SH-SY5Y cells assessed as reduction of total cellular NAD(P) level at 1 uM relative to control; assay type: functional; parameters: scale not given: the % may be the effect or the level left
SH-SY5Y [3] = test: Cytotoxicity against human SH-SY5Y cells assessed as reduction of total cellular NAD(P) level at 300 nM relative to control; assay type: functional; parameters: scale not given: the % may be the effect or the level left
Method in brief: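 Total cellular NAD levels in SH-SY5Y cells screened at a single fixed concentration of 300 nM. Expressed relative to control, n = 10.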

SH-SY5Y [4] = test: Cytotoxicity against human SH-SY5Y cells assessed as reduction of total cellular NAD(P) level; assay type: functional, cell-based
SH-SY5Y [5] = test: Cytotoxicity against human SH-SY5Y cells assessed as cell viability after 48 hrs by MTT assay relative to control in presence of NAD; assay type: functional
CCRF-CEM = test: Growth inhibition of human CCRF-CEM cells by sulforhodamine B assay; assay type: functional
EKVX = test: Growth inhibition of human EKVX cells by sulforhodamine B assay; assay type: functional
HOP-62 = test: Growth inhibition of human HOP62 cells by sulforhodamine B assay; assay type: functional
HOP-92 = test: Growth inhibition of human HOP92 cells by sulforhodamine B assay; assay type: functional
NCI-H23 = test: Growth inhibition of human NCI-H23 cells by sulforhodamine B assay; assay type: functional
NCI-H322M = test: Growth inhibition of human NCI-H322M cells by sulforhodamine B assay; assay type: functional
NCI-H460 = test: Growth inhibition of human NCI-H460 cells by sulforhodamine B assay; assay type: functional
NCI-H522 = test: Growth inhibition of human NCI-H522 cells by sulforhodamine B assay; assay type: functional
HCT-15 = test: Growth inhibition of human HCT15 cells by sulforhodamine B assay; assay type: functional
HT-29 = test: Growth inhibition of human HT-29 cells by sulforhodamine B assay; assay type: functional
KM12 = test: Growth inhibition of human KM12 cells by sulforhodamine B assay; assay type: functional
SW-620 = test: Growth inhibition of human SW620 cells by sulforhodamine B assay; assay type: functional
SF-295 = test: Growth inhibition of human SF295 cells by sulforhodamine B assay; assay type: functional
SF-539 = test: Growth inhibition of human SF539 cells by sulforhodamine B assay; assay type: functional
SNB-75 = test: Growth inhibition of human SNB75 cells by sulforhodamine B assay; assay type: functional
U-251 = test: Growth inhibition of human U251 cells by sulforhodamine B assay; assay type: functional
SK-MEL-2 = test: Growth inhibition of human SK-MEL-2 cells by sulforhodamine B assay; assay type: functional
SK-MEL-28 = test: Growth inhibition of human SK-MEL-28 cells by sulforhodamine B assay; assay type: functional
UACC-257 = test: Growth inhibition of human UACC257 cells by sulforhodamine B assay; assay type: functional
UACC-62 = test: Growth inhibition of human UACC62 cells by sulforhodamine B assay; assay type: functional
OVCAR-5 = test: Growth inhibition of human OVCAR5 cells by sulforhodamine B assay; assay type: functional
OVCAR-8 = test: Growth inhibition of human OVCAR8 cells by sulforhodamine B assay; assay type: functional
NCI/ADR-RES = test: Growth inhibition of human NCI/ADR-RES cells by sulforhodamine B assay; assay type: functional
SK-OV-3 = test: Growth inhibition of human SKOV3 cells by sulforhodamine B assay; assay type: functional
786-0 = test: Growth inhibition of human 786-0 cells by sulforhodamine B assay; assay type: functional
CAKI-1 = test: Growth inhibition of human Caki1 cells by sulforhodamine B assay; assay type: functional
RXF 393 = test: Growth inhibition of human RXF393 cells by sulforhodamine B assay; assay type: functional
SN12C = test: Growth inhibition of human SN12C cells by sulforhodamine B assay; assay type: functional
UO-31 = test: Growth inhibition of human UO31 cells by sulforhodamine B assay; assay type: functional
MDA-MB-231 = test: Growth inhibition of human MDA-MB-231 cells by sulforhodamine B assay; assay type: functional
BT-549 = test: Growth inhibition of human BT549 cells by sulforhodamine B assay; assay type: functional
MDA-MB-468 = test: Growth inhibition of human MDA-MB-468 cells by sulforhodamine B assay; assay type: functional
SH-SY5Y [6] = test: Induction of autophagy in human SH-SY5Y cells expressing EGFP-LC3 assessed as colocalization of autophagic vacuoles with lysosomes in acidic compartment of cell at 10 nM; assay type: functional, cell-based
[7] = read-out: LC50 (the source's name)

In the case of `O=C(CCCCCCCn1cc(-c2cccnc2)nn1)Nc1ccccc1-c1ccccc1`, the IC50 (SH-SY5Y [1]) is reported as 0.0038 µM, the Activity (SH-SY5Y [2]) is reported as 11.6% and the Activity (SH-SY5Y [3]) is reported as 9.9%. It also gave an IC50 (SH-SY5Y [4]) of 0.003 µM, an Activity (SH-SY5Y [5]) of 97% and a GI50 (CCRF-CEM) of 3.28 µM. For the same compound, the TGI (CCRF-CEM) was over 100 µM, the CC50 (CCRF-CEM; [7]) was over 100 µM and the GI50 (EKVX) was 8.46 µM. The TGI (EKVX) was over 100 µM, the CC50 (EKVX; [7]) was over 100 µM and the GI50 (HOP-62) was 23.8 µM. It also gave a TGI (HOP-62) of over 100 µM, a CC50 (HOP-62; [7]) of over 100 µM and a GI50 (HOP-92) of 97.4 µM. It also gave a TGI (HOP-92) of over 100 µM, a CC50 (HOP-92; [7]) of over 100 µM and a GI50 (NCI-H23) of 15.1 µM. For the same compound, the TGI (NCI-H23) was over 100 µM, the CC50 (NCI-H23; [7]) was over 100 µM and the GI50 (NCI-H322M) was 23.1 µM. It also gave a TGI (NCI-H322M) of over 100 µM, a CC50 (NCI-H322M; [7]) of over 100 µM and a GI50 (NCI-H460) of 0.724 µM. The TGI (NCI-H460) was over 100 µM, the CC50 (NCI-H460; [7]) was over 100 µM and the GI50 (NCI-H522) was 0.0914 µM. It also gave a TGI (NCI-H522) of over 100 µM, a CC50 (NCI-H522; [7]) of over 100 µM and a GI50 (HCT-15) of 0.257 µM. The TGI (HCT-15) was over 100 µM, the CC50 (HCT-15; [7]) was over 100 µM and the GI50 (HT-29) was 0.46 µM. For the same compound, the TGI (HT-29) was over 100 µM, the CC50 (HT-29; [7]) was over 100 µM and the GI50 (KM12) was 1.03 µM. For the same compound, the TGI (KM12) was 27.2 µM, the CC50 (KM12; [7]) was over 100 µM and the GI50 (SW-620) was 0.0615 µM. It also gave a TGI (SW-620) of over 100 µM, a CC50 (SW-620; [7]) of over 100 µM and a GI50 (SF-295) of 0.655 µM. The TGI (SF-295) was over 100 µM, the CC50 (SF-295; [7]) was over 100 µM and the GI50 (SF-539) was 0.0618 µM. The TGI (SF-539) was over 100 µM, the CC50 (SF-539; [7]) was over 100 µM and the GI50 (SNB-75) was 29.8 µM. It also gave a TGI (SNB-75) of over 100 µM, a CC50 (SNB-75; [7]) of over 100 µM and a GI50 (U-251) of 0.521 µM. For the same compound, the TGI (U-251) was over 100 µM, the CC50 (U-251; [7]) was over 100 µM and the GI50 (SK-MEL-2) was 12.8 µM. It also gave a TGI (SK-MEL-2) of 46.2 µM, a CC50 (SK-MEL-2; [7]) of 57 µM and a GI50 (SK-MEL-28) of 1.59 µM. It also gave a TGI (SK-MEL-28) of over 100 µM, a CC50 (SK-MEL-28; [7]) of over 100 µM and a GI50 (UACC-257) of 13.3 µM. The TGI (UACC-257) was 30.3 µM, the CC50 (UACC-257; [7]) was 69.3 µM and the GI50 (UACC-62) was 13.3 µM. It also gave a TGI (UACC-62) of 51.4 µM, a CC50 (UACC-62; [7]) of over 100 µM and a GI50 (OVCAR-5) of 0.268 µM. It also gave a TGI (OVCAR-5) of over 100 µM, a CC50 (OVCAR-5; [7]) of over 100 µM and a GI50 (OVCAR-8) of 0.0574 µM. It also gave a TGI (OVCAR-8) of over 38 µM, a CC50 (OVCAR-8; [7]) of over 100 µM and a GI50 (NCI/ADR-RES) of 0.0814 µM. It also gave a TGI (NCI/ADR-RES) of 33.1 µM, a CC50 (NCI/ADR-RES; [7]) of over 100 µM and a GI50 (SK-OV-3) of 20.5 µM. For the same compound, the TGI (SK-OV-3) was over 100 µM, the CC50 (SK-OV-3; [7]) was over 100 µM and the GI50 (786-0) was 7.33 µM. For the same compound, the TGI (786-0) was over 100 µM, the CC50 (786-0; [7]) was over 100 µM and the GI50 (CAKI-1) was 0.776 µM. The TGI (CAKI-1) was over 100 µM, the CC50 (CAKI-1; [7]) was over 100 µM and the GI50 (RXF 393) was 100 µM. For the same compound, the TGI (RXF 393) was over 100 µM, the CC50 (RXF 393; [7]) was over 100 µM and the GI50 (SN12C) was 0.0426 µM. It also gave a TGI (SN12C) of over 100 µM, a CC50 (SN12C; [7]) of over 100 µM and a GI50 (UO-31) of 16.9 µM. For the same compound, the TGI (UO-31) was 93 µM, the CC50 (UO-31; [7]) was over 100 µM and the GI50 (MDA-MB-231) was 20.9 µM. For the same compound, the TGI (MDA-MB-231) was over 100 µM, the CC50 (MDA-MB-231; [7]) was over 100 µM and the GI50 (BT-549) was 1.7 µM. The TGI (BT-549) was 39.3 µM, the CC50 (BT-549; [7]) was over 100 µM and the GI50 (MDA-MB-468) was 7.34 µM. The TGI (MDA-MB-468) was over 100 µM, the CC50 (MDA-MB-468; [7]) was over 100 µM and the Activity (SH-SY5Y [6]) was “Active”.
